# According to ChEMBL document CHEMBL1132206, “Design, synthesis, and in vitro activity of catamphiphilic reverters of multidrug resistance: discovery of a selective, highly efficacious chemosensitizer with potency in the nanomolar range” (J Med Chem, 1999):
# The source made the active and inactive calls. The rule behind the calls is not given here.
# Legend:
# [1] = species: Cavia porcellus; assay: Potency expressed as EC50 for the negative inotropic activity.; type: functional
# [2] = species: Cavia porcellus; assay: Decrease in developed tension of the left atrium of guinea pig expressed as the negative inotropy.; type: functional, Cardiac atrium; parameters: concentration or dose not given beside the values
# Outline: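 Isolated guinea pig left atrium, electrically driven at 1 Hz. Read-out is the fall in developed tension at 5 × 10^-5 M, given as percent change from control (n = 5-6).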
# [3] = species: Cavia porcellus; assay: Potency expressed as EC30 for the negative chronotropic activity; 'i' means Inactive; type: functional
# [4] = species: Cavia porcellus; assay: Potency expressed as IC50 for the vasorelaxant activity; 'i' means inactive.; type: functional
# [5] = species: Cavia porcellus; assay: Percent inhibition of calcium-induced contraction on K+ depolarized guinea pig aortic strip.; type: functional, Aorta; parameters: concentration or dose not given beside the values
# [6] = tested on: K562; assay: percentage of the dead cells of K-562 cells was determined for the concentration of 1 uM of the compound.; type: ADME, cell-based; settings: human, k562, 1 µM
# Outline: (§1)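 Doxorubicin-resistant K 562 cells were exposed to compound at 1 µM, and viability was scored by trypan blue exclusion. Dead cells above 20% counted as toxic.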
# [7] = tested on: K562; assay: Potency that causes a half maximal increase in nuclear concentration of pirarubicin.; type: functional, Homo sapiens
# [8] = tested on: K562; assay: The efficacy in reverting MDR was evaluated on erythroleukemia K-562 cell line.; type: functional, Homo sapiens
# Outline: (§2)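 Doxorubicin-resistant and sensitive K 562 cells in exponential growth were used in pH 7.25 HEPES buffer at 37 °C in quartz cuvettes. Pirarubicin uptake was followed as the fall in fluorescence at 590 nm (ex 480 nm). Steady-state nuclear pirarubicin was measured across a range of inhibitor concentrations. α = (CnRi − CnRo)/(CnS − CnRo); αmax is the maximal α, and [i]0.5 is the concentration giving α = 0.5 (mean ± SEM).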
# [9] = species: Cavia porcellus; assay: Decrease in atrial rate of the right atrium of guinea pig expressed as the negative chronotropy.; parameters: concentration or dose not given beside the values
# [10] = species: Cavia porcellus; assay: Potency expressed as EC30 for the negative chronotropic activity.; type: functional
# [11] = tested on: K562; assay: Percentage of the dead cells of K-562 cells was determined for the compound; type: ADME, cell-based; settings: human; outline: as §1
# [12] = tested on: K562; assay: The efficacy in reverting MDR was evaluated on human erythroleukemia K-562 cell line; type: functional; outline: as §2
# [13] = species: Cavia porcellus; assay: Potency expressed as EC50 for the negative inotropic activity; 'i' means Inactive; type: functional
SMILES,EC50 [1] [nM],Activity [2] [%],EC30 [3],IC50 [4],Activity [5] [%],Dead cells [6] [%],Potency [7] [nM],Alpha max [8],Activity [9] [%],EC30 [10] [nM],Dead cells [11] [%],Alpha max [12],EC50 [13]
COc1ccc(C(C#N)(CC#CCNCc2cc3ccccc3c3ccccc23)C(C)C)cc1OC.Cl (centres undefined),1290,88,inactive,Inactive,10,20,500,0.5,31,,,,
COc1ccc(C(C#N)(CC#CCNC2c3ccccc3-c3ccccc32)C(C)C)cc1OC.Cl (centres undefined),1100,77,,Inactive,42,,1500,,84,8250,10,0.7,
COc1ccc(C(C#N)(CC#CCN(C)C2c3ccccc3-c3ccccc32)C(C)C)cc1OC.Cl (centres undefined),350,71,inactive,Inactive,6,,500,,24,,0,0.9,
Cl.N#CC(CCCNC(c1ccccc1)c1ccccc1)(c1ccccc1)c1ccccc1,380,94,inactive,Inactive,15,2,2000,0.5,28,,,,
COc1ccc(C(C#N)(CCCNCc2cc3ccccc3c3ccccc23)C(C)C)cc1OC.Cl (centres undefined),1130,65,inactive,Inactive,19,100,,,43,,,,
CN(CCCC(C#N)(c1ccccc1)c1ccccc1)Cc1c2ccccc2cc2ccccc12.Cl,890,70,inactive,Inactive,10,0,2100,0.8,22,,,,
COc1ccc(C(C#N)(CC#CCN(C)Cc2c3ccccc3cc3ccccc23)C(C)C)cc1OC.Cl (centres undefined),630,65,inactive,Inactive,46,30,,,39,,,,
Cl.N#CC(CCCNCc1cc2ccccc2c2ccccc12)(c1ccccc1)c1ccccc1,2110,61,inactive,Inactive,3,100,,,38,,,,
COc1ccc(C(C#N)(CCCNCc2c3ccccc3cc3ccccc23)C(C)C)cc1OC.Cl (centres undefined),1110,55,,Inactive,29,3,50,0.7,65,860,,,
COc1ccc(C(C#N)(CCCN(C)CC2c3ccccc3-c3ccccc32)C(C)C)cc1OC.Cl (centres undefined),1010,75,inactive,Inactive,11,,2200,,31,,3,0.5,
COc1ccc(C(C#N)(CC#CCN(C)C23CC4CC(CC(C4)C2)C3)C(C)C)cc1OC.Cl (centres undefined),2910,66,,Inactive,33,,800,,89,370,0,0.8,
COc1ccc(C(C#N)(CCCNCC(c2ccccc2)c2ccccc2)C(C)C)cc1OC.Cl (centres undefined),830,89,,Inactive,37,,250,,74,540,5,0.7,
CN(CCCC(C#N)(c1ccccc1)c1ccccc1)C1c2ccccc2-c2ccccc21.Cl,900,55,inactive,Inactive,5,,3000,,9,,3,0.9,
Cl.N#CC(CCCNC1c2ccccc2-c2ccccc21)(c1ccccc1)c1ccccc1,1810,67,,Inactive,37,,300,,57,310,0,0.8,
COc1ccc(C(C#N)(CCCNC2c3ccccc3-c3ccccc32)C(C)C)cc1OC.Cl (centres undefined),,33,,Inactive,46,,250,,74,650,0,0.8,Not Active
Cl.N#CC(CCCNCC(c1ccccc1)c1ccccc1)(c1ccccc1)c1ccccc1,2150,75,,Inactive,19,40,,,82,1160,,,
COc1ccc(C(C#N)(CC#CCNC(c2ccccc2)c2ccccc2)C(C)C)cc1OC.Cl (centres undefined),1540,69,inactive,Inactive,23,,500,,24,,6,0.6,
COc1ccc(C(C#N)(CCCNC(c2ccccc2)c2ccccc2)C(C)C)cc1OC.Cl (centres undefined),660,73,,Inactive,32,,250,,81,690,5,0.7,
COc1ccc(C(C#N)(CC#CCNCc2c3ccccc3cc3ccccc23)C(C)C)cc1OC.Cl (centres undefined),1040,74,inactive,Inactive,12,15,2000,0.7,34,,,,
COc1ccc(C(C#N)(CCCN(C)CC23CC4CC(CC(C4)C2)C3)C(C)C)cc1OC.Cl (centres undefined),1170,68,,Inactive,39,,1400,,72,700,1,0.65,
COc1ccc(C(C#N)(CCCNCC2c3ccccc3-c3ccccc32)C(C)C)cc1OC.Cl (centres undefined),470,71,,Inactive,26,,,,68,2240,100,,
COc1ccc(C(C#N)(CCCN(C)C2c3ccccc3-c3ccccc32)C(C)C)cc1OC.Cl (centres undefined),,36,inactive,Inactive,15,,1000,,26,,0,0.8,Not Active
COc1ccc(CCN(C)CCCC(C#N)(c2ccc(OC)c(OC)c2)C(C)C)cc1OC (centres undefined) [VERAPAMIL],610,84,,,95,0,,0.7,94,70,,,
C=CCNc1nc(NCC=C)nc(N2CCC(NCC#CCC(C#N)(c3ccc(OC)c(OC)c3)C(C)C)CC2)n1.Cl (centres undefined),1890,67,,Inactive,16,0,200,0.9,81,800,,,
COc1ccc(C(C#N)(CCCNC2c3ccccc3CCc3ccccc32)C(C)C)cc1OC.Cl (centres undefined),680,70,,Inactive,24,,300,,86,210,10,0.8,
Cl.N#CC(CCCNC1c2ccccc2CCc2ccccc21)(c1ccccc1)c1ccccc1,640,80,inactive,Inactive,5,,500,,5,,3,0.5,
COc1ccc(C(C#N)(CC#CCN(C)CC2c3ccccc3-c3ccccc32)C(C)C)cc1OC.Cl (centres undefined),1110,78,inactive,Inactive,12,,,,25,,30,,
